A short description of assay [1]: Her2 expression decrease, cell viability multiplex – SKBR3 breast tumor cells, AlphaScreen, ATP viability, primary screen (AID 461;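 active means Her2 level under about 52% in both replicate screens, with viability over 70% of control, limit read from the data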;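 on Her2 level: lower value means less Her2 protein in the cells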;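 on viability: percent of carrier control wells set as 100% viability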). As to conditions: SKBR3 Her2 protein level, 18-24 h, measured here: SKBR3 viability, ATP luminescence, at 10 µM. (In general: Bead proximity is the source of the signal in Alpha formats.)
In assay [2] the target is Receptor tyrosine-protein kinase erbB-2 (Homo sapiens) (UniProt P04626). The assay is described as above. Particulars: 18-24 h, at 10 µM, stronger effect = lower value.
A short description of assay [3]: reduced viability of SK-BR-3 breast cancer cells – cell-based, 24 h, human, pilot screen (AID 572;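 active means viability at or below 10% of carrier control in both of two separate runs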;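 further: compound exposure lasted between 18 and 24 h rather than exactly 24 h; 100% = carrier-treated control wells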). Particulars: SK-BR-3 viability, CellTiter-Glo luminescence, at 10 µM, stronger effect = lower value. Background: ATP-based viability assays read luminescence as a measure of living cells.
A short description of assay [4]: HUVEC growth inhibition – cell-based, human, primary screen (AID 575;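 active means viability at or below 30% in both replicate assays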;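 further: 100% = median of untreated cell wells with 0.1% DMSO on each plate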). Particulars: HUVEC proliferation, CellTiter-Glo luminescence, 72 h; at 10 µM; stronger effect = lower value. The procedure, abridged: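 Assay system: primary human umbilical vein endothelial cells / Buffer or medium: endothelial basal medium with 2% FBS plus growth supplements / Compound dosing: one dose, 10 µM final, 0.1% DMSO / Timing: 72 h treatment at 37 °C / Signal: CTG luminescence / Benchmarks: 32 DMSO-only cell-control wells (high), 32 MePR drug-control wells (low) per plate / Plate: collagen-coated 384-well format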

Assay [5] in a line: H69AR cell proliferation blockers – human, duplicate replicates, primary screen (AID 580).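 Further: 100% = mean luminescence of untreated wells and 0% = no signal.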 As to conditions: H69AR lung tumor cells viability, ATP luminescence, 72 h; at 10 µM; stronger effect = lower value.
Assay [6] in a line: MRP1 drug-resistance reversers in H69AR cells – cell-based, doxorubicin co-treatment, pilot screen (AID 601;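 active means viability loss from added drug above about 55%, and viability with drug at most 40%, in both replicates, limit read from the data, passing the limit was not always enough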). Particulars: CellTiter-Glo, 72 h, at 10 µM; for differential viability (reversal): stronger effect = higher value.
Assay [7] can be described thus: yeast transport mutant growth inhibition pilot in 384-well plates, post-Golgi transport modulator project (AID 636; in the data active means inhibition above about 31%). Particulars: absorbance 615 nm, about 18 h, stronger effect = higher value.
Assay [8] can be described thus: growth suppression of yeast trafficking mutant, preliminary HTS, modulators of trafficking downstream of Golgi apparatus project, 1536-format plate, OD 615 nm (AID 637; in the data active means inhibition above about 30%). As to conditions: yeast transport mutant growth, absorbance 615 nm, 18 h; stronger effect = higher value.
Where [9] appears, read: H69AR cells + 2 uM doxorubicin, measured here: viability with 2 uM doxorubicin, stronger effect = lower value.
Where [10] appears, read: H69AR cells, compound alone cytotoxicity.

Active and inactive are the calls of the source.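 How the source made its calls, unless noted: active means viability at or under a set limit in both replicates, limit being median viability minus 3 SD (cut at about 48% in these data, passing the limit was not always enough); inconclusive means at or under the limit in just one replicate; inactive means at or above the limit in both replicates.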

The results in this text go back to PubChem BioAssay.

A word on the viability: it is a read-out of living cells in per cent, often relative to untreated cells. As usually defined, the inhibition is the drop in the measured response relative to a control, in per cent.

Chain of Receptor tyrosine-protein kinase erbB-2 (Homo sapiens) (P04626 whole entry, looked up): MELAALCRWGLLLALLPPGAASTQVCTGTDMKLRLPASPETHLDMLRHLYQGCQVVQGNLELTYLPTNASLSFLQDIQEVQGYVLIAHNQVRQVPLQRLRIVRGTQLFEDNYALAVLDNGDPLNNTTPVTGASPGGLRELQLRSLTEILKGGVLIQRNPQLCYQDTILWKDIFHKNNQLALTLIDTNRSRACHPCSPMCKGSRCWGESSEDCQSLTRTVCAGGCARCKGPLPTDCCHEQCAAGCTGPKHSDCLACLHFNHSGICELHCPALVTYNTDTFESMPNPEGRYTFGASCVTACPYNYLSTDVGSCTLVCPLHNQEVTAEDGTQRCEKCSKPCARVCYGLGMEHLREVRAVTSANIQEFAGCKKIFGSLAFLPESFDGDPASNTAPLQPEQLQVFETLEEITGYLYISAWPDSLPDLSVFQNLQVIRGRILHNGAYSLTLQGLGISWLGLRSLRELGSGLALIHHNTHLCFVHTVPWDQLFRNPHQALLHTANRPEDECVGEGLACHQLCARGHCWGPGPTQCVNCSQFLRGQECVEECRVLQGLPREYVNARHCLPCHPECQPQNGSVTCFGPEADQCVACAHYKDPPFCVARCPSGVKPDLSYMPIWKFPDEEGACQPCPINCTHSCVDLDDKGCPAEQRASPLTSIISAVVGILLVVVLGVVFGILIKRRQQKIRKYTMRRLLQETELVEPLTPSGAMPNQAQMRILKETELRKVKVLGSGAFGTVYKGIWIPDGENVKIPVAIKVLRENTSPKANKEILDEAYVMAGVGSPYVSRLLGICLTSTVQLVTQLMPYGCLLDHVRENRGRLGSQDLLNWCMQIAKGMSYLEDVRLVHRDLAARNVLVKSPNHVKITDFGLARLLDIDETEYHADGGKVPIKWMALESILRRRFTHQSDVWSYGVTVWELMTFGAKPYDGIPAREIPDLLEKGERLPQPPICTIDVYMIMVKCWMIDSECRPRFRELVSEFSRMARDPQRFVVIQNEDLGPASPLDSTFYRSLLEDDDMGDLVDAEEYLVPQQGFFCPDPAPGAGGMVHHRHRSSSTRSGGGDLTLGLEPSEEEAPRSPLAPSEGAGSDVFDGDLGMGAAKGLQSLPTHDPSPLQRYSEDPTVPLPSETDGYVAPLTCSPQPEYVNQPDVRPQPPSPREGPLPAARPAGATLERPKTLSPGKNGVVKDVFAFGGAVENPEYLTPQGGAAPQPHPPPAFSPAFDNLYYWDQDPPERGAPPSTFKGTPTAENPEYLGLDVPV

For `O=C(Nc1cccc(F)c1)N1CC=C(n2c(=O)[nH]c3ccccc32)CC1`, the viability is 111% in assay [1]; 111% (inactive) in assay [3]; 93.4% (inactive) in assay [4]; 81.9% (inactive) in assay [5]; 76.7% in assay [6] (setting [9]); 81.9% in assay [6] (setting [10]). In addition, the Her2 level in assay [2] is 86.5% (inactive). Besides, the differential viability (reversal) in assay [6] (H69AR cells + 2 uM doxorubicin) is 5.16% (inactive). Further, the results for the inhibition in assay [7] and in assay [8] were -4.21% (inactive) and 0.91% (inactive), respectively.

For the compound `COc1ccc(C2NC(c3ccc(OC)c(OC)c3OC)C(C)C(=O)C2C)c(OC)c1OC` (stereo not given), the viability in assay [1] was 99.5%; in assay [3] it was 99.5% (inactive); in assay [4] it was 99.7% (inactive); in assay [5] it was 92.4% (inactive); in assay [6] (setting [9]), 84.5%; in assay [6] (setting [10]) it was 92.4%. In addition, the Her2 level in assay [2] was 88.5% (inactive). Further, in assay [6] (H69AR cells + 2 uM doxorubicin), the differential viability (reversal) is 7.84% (inactive). Further, the inhibition in assay [7] was -3.42% (inactive); in assay [8] it was -2.22% (inactive).

Regarding `CCCc1cc(=O)n2[nH]cnc2n1`, the viability was 104% in assay [1]; 104% (inactive) in assay [3]; 110% (inactive) in assay [4]; 100% (inactive) in assay [5]; 96.6% in assay [6] (setting [9]); 100% in assay [6] (setting [10]). Besides, in assay [2], the Her2 level was 102% (inactive). Also, in assay [6] (H69AR cells + 2 uM doxorubicin), the differential viability (reversal) was 3.53% (inactive). For the same compound, the results for the inhibition in assay [7] and in assay [8] were -6.22% (inactive) and 0.67% (inactive), respectively.

`CC(=O)C1=C(C)OC(N)=C(C#N)C1c1ccncc1` (stereo not given): the viability in assay [1] was 133%; in assay [3] it was 133% (inactive); in assay [4], 115% (inactive); in assay [5], 93.2% (inactive); in assay [6] (setting [9]) it was 84.8%; in assay [6] (setting [10]), 93.2%. For the same compound, the Her2 level in assay [2] is 80.5% (inactive). In assay [6] (H69AR cells + 2 uM doxorubicin), the differential viability (reversal) was 8.39% (inactive). For the same compound, the inhibition is -5.6% (inactive) in assay [7] and 5.41% (inactive) in assay [8].

As to `Cn1c(=O)[nH]c(=O)c2c1nc(N1CCCCCC1)n2CCCSc1nc2ccccc2o1`, the viability in assay [1] is 84.5%; in assay [3] it was 84.5% (inactive); in assay [4] it was 66.4% (inactive); in assay [5] it was 80.7% (inactive); in assay [6] (setting [9]), 43.7%; in assay [6] (setting [10]) it was 80.7%. The Her2 level in assay [2] was 80% (inactive). The differential viability (reversal) in assay [6] (H69AR cells + 2 uM doxorubicin) is 37% (inactive). Moreover, the inhibition is -5.68% (inactive) in assay [7] and 3.97% (inactive) in assay [8].

`CCN(CC)CCOC(=O)c1cccc(OC)c1`: the viability in assay [1] is 115%; in assay [3], 115% (inactive); in assay [4], 96.9% (inactive); in assay [5] it was 90.2% (inactive); in assay [6] (setting [9]) it was 94.4%; in assay [6] (setting [10]) it was 90.2%. For the same compound, the Her2 level in assay [2] is 105% (inactive). Also, the differential viability (reversal) in assay [6] (H69AR cells + 2 uM doxorubicin) was -4.21% (inactive). Moreover, the values for the inhibition in assay [7] and in assay [8] were -5.07% (inactive) and -2.79% (inactive), respectively.

Regarding `CCOCC(=O)Nc1nc2ccc(OC)cc2s1`, the viability in assay [1] is 107%; in assay [3], 107% (inactive); in assay [4], 93.9% (inactive); in assay [5], 90.4% (inactive); in assay [6] (setting [9]), 81.5%; in assay [6] (setting [10]), 90.4%. In assay [2], the Her2 level is 102% (inactive). Also, in assay [6] (H69AR cells + 2 uM doxorubicin), the differential viability (reversal) is 8.94% (inactive). In addition, the figures for the inhibition in assay [7] and in assay [8] were 0.79% (inactive) and 5.57% (inactive), respectively.

Turning to `O=C(NCC1COc2ccccc2O1)c1ccc(NC(=O)c2ccco2)cc1` (stereo not given), the viability is 85.5% in assay [1]; 85.5% (inactive) in assay [3]; 105% (inactive) in assay [4]; 99.1% (inactive) in assay [5]; 92.4% in assay [6] (setting [9]); 99.1% in assay [6] (setting [10]). Further, the Her2 level in assay [2] was 83% (inactive). In assay [6] (H69AR cells + 2 uM doxorubicin), the differential viability (reversal) is 6.69% (inactive). In addition, the inhibition was 0% (inactive) in assay [7] and -2.33% (inactive) in assay [8].

Consider `CC1CCc2cc(F)cc3c(O)c(C(=O)Nc4cnccn4)c(=O)n1c23` (stereo not given), for which the viability was 97.5% in assay [1]; 97.5% (inactive) in assay [3]; 99.9% (inactive) in assay [4]; 92.8% (inactive) in assay [5]; 94.2% in assay [6] (setting [9]); 92.8% in assay [6] (setting [10]). Moreover, the Her2 level in assay [2] is 82.5% (inactive). In assay [6] (H69AR cells + 2 uM doxorubicin), the differential viability (reversal) is -1.42% (inactive). The figures for the inhibition in assay [7] and in assay [8] were -0.92% (inactive) and 4.52% (inactive), respectively.

With `Cc1ccccc1NC(=O)CSc1nnc(Cc2cccn2C)n1-c1ccc(F)cc1`, the viability is 88.5% in assay [1]; 88.5% (inactive) in assay [3]; 78.6% (inactive) in assay [4]; 100% (inactive) in assay [5]; 102% in assay [6] (setting [9]); 100% in assay [6] (setting [10]). Also, in assay [2], the Her2 level is 112% (inactive). The differential viability (reversal) in assay [6] (H69AR cells + 2 uM doxorubicin) is -1.44% (inactive). The results for the inhibition in assay [7] and in assay [8] were -0.9% (inactive) and -3.5% (inactive), respectively.

With `Cc1cc(NS(=O)(=O)c2ccc(NC(=O)C(C)N3C(=O)c4ccccc4C3=O)cc2)nc(C)n1` (stereo not given), the viability in assay [1] was 99%; in assay [3], 99% (inactive); in assay [4], 112% (inactive); in assay [5], 97.4% (inactive); in assay [6] (setting [9]), 91.7%; in assay [6] (setting [10]) it was 97.4%. Moreover, in assay [2], the Her2 level was 92% (inactive). Moreover, the differential viability (reversal) in assay [6] (H69AR cells + 2 uM doxorubicin) was 5.72% (inactive). Moreover, the figures for the inhibition in assay [7] and in assay [8] were -2.89% (inactive) and 5.25% (inactive), respectively.

Turning to `Cc1onc(-c2ccccc2)c1C(=O)N1CCOCC1`, the viability in assay [1] is 110%; in assay [3], 110% (inactive); in assay [4], 99.3% (inactive); in assay [5], 107% (inactive); in assay [6] (setting [9]), 94.4%; in assay [6] (setting [10]), 107%. In addition, the Her2 level in assay [2] was 87% (inactive). In addition, the differential viability (reversal) in assay [6] (H69AR cells + 2 uM doxorubicin) is 12.6% (inactive). For the same compound, the inhibition in assay [7] is -3.42% (inactive); in assay [8], -2.83% (inactive).

For the compound `COc1cc(Cn2c(-c3nonc3N)nc3ccccc32)ccc1C`, the viability in assay [1] was 104%; in assay [3], 104% (inactive); in assay [4], 38.9% (inactive); in assay [5], 17.8% (active); in assay [6] (setting [9]) it was 47.1%; in assay [6] (setting [10]) it was 17.8%. Also, the Her2 level in assay [2] is 71.5% (inactive). For the same compound, the differential viability (reversal) in assay [6] (H69AR cells + 2 uM doxorubicin) was -29.2% (inactive). Besides, the values for the inhibition in assay [7] and in assay [8] were -3.92% (inactive) and 1.59% (inactive), respectively.

Turning to `CC(=O)NCc1ccc(C(=O)CSc2nnc(-c3ccncc3)n2Cc2ccccc2)o1`, the viability in assay [1] is 99.5%; in assay [3] it was 99.5% (inactive); in assay [4], 97% (inactive); in assay [5], 97.1% (inactive); in assay [6] (setting [9]) it was 87.8%; in assay [6] (setting [10]), 97.1%. Also, in assay [2], the Her2 level was 92.5% (inactive). The differential viability (reversal) in assay [6] (H69AR cells + 2 uM doxorubicin) is 9.33% (inactive). For the same compound, the inhibition in assay [7] was -5% (inactive); in assay [8] it was 10.3% (inactive).

Consider `Cc1ccc(C2CC(c3cccc(Br)c3)Nc3nnnn32)cc1` (stereo not given), for which the viability in assay [1] is 92.5%; in assay [3] it was 92.5% (inactive); in assay [4], 56.7% (inactive); in assay [5], 91.7% (inactive); in assay [6] (setting [9]), 85%; in assay [6] (setting [10]), 91.7%. The Her2 level in assay [2] was 79.5% (inactive). Moreover, in assay [6] (H69AR cells + 2 uM doxorubicin), the differential viability (reversal) was 6.65% (inactive). For the same compound, the inhibition in assay [7] was -2.11% (inactive); in assay [8], 0.16% (inactive).

On to `Cc1nc(N2CCN(c3ncccn3)CC2)c2oc3ccccc3c2n1`, for which the viability in assay [1] was 85%; in assay [3], 85% (inactive); in assay [4], 83.9% (inactive); in assay [5], 99.4% (inactive); in assay [6] (setting [9]) it was 111%; in assay [6] (setting [10]), 99.4%. Further, in assay [2], the Her2 level is 106% (inactive). Moreover, in assay [6] (H69AR cells + 2 uM doxorubicin), the differential viability (reversal) is -11.8% (inactive). Besides, the inhibition was -5.47% (inactive) in assay [7] and -2.06% (inactive) in assay [8].
